Measurements published in ChEMBL document CHEMBL1949528, “New inhibitor of 3-phosphoinositide dependent protein kinase-1 identified from virtual screening” (Bioorg Med Chem Lett, 2012).
pIC50: −log10 of the molar value.

Key:
[1] = target: T1, 3-phosphoinositide-dependent protein kinase 1 (Homo sapiens, UniProt O15530); test: Inhibition of recombinant PDK1 using P2925 peptide as substrate by fluorescence polarization assay
T1 sequence (O15530 whole entry): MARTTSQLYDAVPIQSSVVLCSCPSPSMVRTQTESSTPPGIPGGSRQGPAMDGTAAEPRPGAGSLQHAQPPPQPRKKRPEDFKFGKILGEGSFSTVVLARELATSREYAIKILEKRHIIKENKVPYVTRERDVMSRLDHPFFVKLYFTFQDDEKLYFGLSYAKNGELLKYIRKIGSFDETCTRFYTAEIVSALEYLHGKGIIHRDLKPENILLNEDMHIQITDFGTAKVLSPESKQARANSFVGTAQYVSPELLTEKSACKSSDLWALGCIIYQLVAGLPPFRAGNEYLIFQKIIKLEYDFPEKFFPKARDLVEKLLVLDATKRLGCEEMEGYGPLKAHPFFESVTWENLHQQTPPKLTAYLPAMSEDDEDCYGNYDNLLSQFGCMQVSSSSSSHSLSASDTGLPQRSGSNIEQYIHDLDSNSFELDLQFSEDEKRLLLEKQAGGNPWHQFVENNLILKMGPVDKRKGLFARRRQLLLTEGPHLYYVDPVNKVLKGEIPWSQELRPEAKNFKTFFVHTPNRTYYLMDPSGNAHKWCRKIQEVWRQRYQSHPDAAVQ
In short: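 A fluorescence polarization kit assay. Recombinant PDK1 phosphorylates the substrate peptide with DMSO or inhibitor present. The phosphopeptide formed competes with a fluorescein-labeled phosphopeptide tracer for an anti-phosphothreonine antibody, and polarization is then read on a plate reader. A standard reference inhibitor was run alongside.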

[2] = tested on: RPMI-8226; test: Growth inhibition of human RPMI8226 cells after 48 hrs by sulforhodamine B assay; type: functional; conditions: RPMI-8226, 48 h
In short: (§1)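 Run in the NCI-DTP 60-cell-line screen. Cells were exposed for 48 h to at least five 10-fold dilutions (0.01 to 100 μM). Cell growth was estimated by sulforhodamine B protein staining. Percentage growth at each level was taken from absorbances at time zero (Tz), of the untreated control (C) and of treated cells (Ti), as [(Ti-Tz)/(C-Tz)]*100.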

[3] = tested on: HOP-92; test: Growth inhibition of human HOP92 cells after 48 hrs by sulforhodamine B assay; type: functional; conditions: HOP-92, 48 h; in short: as §1
[4] = tested on: KM12; test: Growth inhibition of human KM12 cells after 48 hrs by sulforhodamine B assay; type: functional; conditions: KM12, 48 h; in short: as §1
[5] = tested on: SF-268; test: Growth inhibition of human SF268 cells after 48 hrs by sulforhodamine B assay; type: functional; conditions: SF-268, 48 h; in short: as §1
[6] = tested on: SF-295; test: Growth inhibition of human SF295 cells after 48 hrs by sulforhodamine B assay; type: functional; conditions: SF-295, 48 h; in short: as §1
[7] = tested on: U-251; test: Growth inhibition of human U251 cells after 48 hrs by sulforhodamine B assay; type: functional; conditions: U-251, 48 h; in short: as §1
[8] = tested on: LOX IMVI; test: Growth inhibition of human LOXIMVI cells after 48 hrs by sulforhodamine B assay; type: functional; in short: as §1
[9] = tested on: OVCAR-3; test: Growth inhibition of human OVCAR3 cells after 48 hrs by sulforhodamine B assay; type: functional; conditions: OVCAR-3, 48 h; in short: as §1
[10] = tested on: RXF 393; test: Growth inhibition of human RXF393 cells after 48 hrs by sulforhodamine B assay; type: functional; conditions: RXF 393, 48 h; in short: as §1
[11] = tested on: PC-3; test: Growth inhibition of human PC3 cells after 48 hrs by sulforhodamine B assay; type: functional; conditions: PC-3, 48 h; in short: as §1
[12] = tested on: DU-145; test: Growth inhibition of human DU145 cells after 48 hrs by sulforhodamine B assay; type: functional; conditions: DU-145, 48 h; in short: as §1
[13] = tested on: Hs-578T; test: Growth inhibition of human Hs578T cells after 48 hrs by sulforhodamine B assay; type: functional; in short: as §1
[14] = tested on: Hs-578T; test: Growth inhibition of human Hs578T cells at 10 uM after 48 hrs by sulforhodamine B assay; type: functional; conditions: read-out: GI
In short: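 A single-concentration NCI-DTP test at 10 μM, run two times. After 48 h exposure, growth was read by sulforhodamine B staining and expressed as percentage growth, [(Ti-Tz)/(C-Tz)]*100, against time-zero and untreated-control absorbances. Growth inhibition is reported as 100 minus percentage growth.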

Question: With `CCOC(=O)c1ccc(Nc2cc(C)nc(Nc3ccc(C(=O)OCC)cc3)n2)cc1` as the compound, how does the pIC50 [1] read?
Answer: The pIC50 was 6.70.

Question: And the GI50 [2]?
Answer: The GI50 was 3.54 µM.

Question: What about the GI50 [3] of the same compound?
Answer: The GI50 was 3.25 µM.

Question: And the GI50 [4]?
Answer: Its GI50 is 3.62 µM.

Question: What about the GI50 [5] of the same compound?
Answer: Its GI50 is 3.8 µM.

Question: What about the GI50 [6] of the same compound?
Answer: The GI50 was 8.64 µM.

Question: What about the GI50 [7] of the same compound?
Answer: The GI50 was 9.88 µM.

Question: And the GI50 [8]?
Answer: Its GI50 is 7.24 µM.

Question: And the GI50 [9]?
Answer: Its GI50 is 2.02 µM.

Question: What about the GI50 [10] of the same compound?
Answer: Its GI50 is 5.05 µM.

Question: And the GI50 [11]?
Answer: Its GI50 is 6.02 µM.

Question: What about the GI50 [12] of the same compound?
Answer: The GI50 was 5.39 µM.

Question: And the GI50 [13]?
Answer: Its GI50 is less than 10 µM.

Question: And the inhibition of growth at 10 µM [14]?
Answer: Its inhibition of growth at 10 µM is 67%.
